Common to all, as to assay type: ADME, organism-based
Holding throughout (details): in vivo

The nature of data set [1]: Drug excretion in healthy white human urine with CYP2C8*1/*3 genotype at 2 mg, po up to 24 hrs. Put shortly: (§1)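 Urine was collected before a single 2 mg oral dose and over 0–4, 4–8, 8–12, 12–16 and 16–24 h. Metabolites M1 and M4 were measured by LC-MS/MS. With no reference standards, amounts were expressed in arbitrary units as the peak area ratio to diclofenac internal standard. Ae0-24h is the sum of amounts over the collection periods.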

The test system of data set [2] is Homo sapiens. As to the kind of experiment: Drug excretion in healthy white human urine at 2 mg, po up to 24 hrs. In a few lines: as §1
The test system of data set [3] is Homo sapiens. Nature of the data set: Drug excretion in healthy white human with SLCO1B1 521TT/CYP2C8*1/*3 combined genotype treated with 2 mg, po repaglinide. Put shortly: as §1
The test system of data set [4] is Homo sapiens. As to the kind of experiment: Drug excretion in healthy white human with SLCO1B1 521TT/CYP2C8*1/*1 combined genotype treated with 2 mg, po repaglinide. In a few lines: as §1
The test system of data set [5] is Homo sapiens. Nature of the data set: Drug excretion in healthy white human with SLCO1B1 521CC/CYP2C8*3/*3 combined genotype treated with 2 mg, po repaglinide. Put shortly:
as §1

Data set [6] deals with Homo sapiens. As to the kind of experiment: Drug excretion in healthy white human with SLCO1B1 521CC/CYP2C8*1/*3 combined genotype treated with 2 mg, po repaglinide. Put shortly: as §1
For data set [7], the system named is Homo sapiens. As to the kind of experiment: Drug excretion in healthy white human with SLCO1B1 521TC/CYP2C8*1/*1 combined genotype treated with 2 mg, po repaglinide. Put shortly: as §1
Data set [8] is described as follows: Drug excretion in healthy white human urine with CYP2C8*1/*1 genotype at 2 mg, po up to 24 hrs. Put shortly:
as §1

Data set [9] has as its system Homo sapiens. As to the kind of experiment: Drug excretion in healthy white human with SLCO1B1 521TC/CYP2C8*1/*3 combined genotype treated with 2 mg, po repaglinide. Put shortly: as §1
Data set [10] is described as follows: Drug excretion in healthy white human urine with CYP2C8*3/*3 genotype at 2 mg, po up to 24 hrs. In a few lines:
as §1

The test system of data set [11] is Homo sapiens. As to the kind of experiment: Drug excretion in healthy white human with SLCO1B1 521TC/CYP2C8*3/*3 combined genotype treated with 2 mg, po repaglinide. Put shortly: as §1
The test system of data set [12] is Homo sapiens. As to the kind of experiment: Drug excretion in healthy white human with SLCO1B1 521TT/CYP2C8*3/*3 combined genotype treated with 2 mg, po repaglinide. Put shortly: as §1

Among the data in ChEMBL document CHEMBL3526119, “Effect of the CYP2C8 genotype on the pharmacokinetics and pharmacodynamics of repaglinide” (Drug Metab Dispos, 2011) are Ae values, retold here.

With `CCOc1cc(CC(=O)N[C@@H](CC(C)C)c2ccccc2N2CCCC(O)C2)ccc1C(=O)O` (some centres undefined), the Ae in data set [1] was found to be 212.4 a.u; with Homo sapiens [2], 217.8 a.u; in the data set with Homo sapiens [3], 226.4 a.u; in the data set with Homo sapiens [4], 181.7 a.u; with Homo sapiens [5], 268.6 a.u; in the data set on Homo sapiens [6], 155.1 a.u. In addition, the Ae with Homo sapiens [7] is listed as 191.7 a.u; in data set [8], 184.2 a.u; in the data set with Homo sapiens [9], 197.8 a.u; in data set [10], 336.7 a.u; in the data set on Homo sapiens [11], 471.7 a.u; in the data set with Homo sapiens [12] it was 79.4 a.u.

Regarding `CCOc1cc(CC(=O)N[C@@H](CC(C)C)c2ccccc2N)ccc1C(=O)O`, the Ae in data set [1] is reported as 42.6 a.u; in the data set on Homo sapiens [2] it was 48.3 a.u; in the data set with Homo sapiens [3], 47.5 a.u; in the data set with Homo sapiens [4], 57 a.u; with Homo sapiens [5], 29.1 a.u; with Homo sapiens [6], 41.4 a.u. Also, the Ae in the data set on Homo sapiens [7] was 39.9 a.u; in data set [8], 52.8 a.u; with Homo sapiens [9] it was 33.3 a.u; in data set [10], 53.3 a.u; with Homo sapiens [11] it was 52.8 a.u; with Homo sapiens [12] it was 53.1 a.u.
